ChEMBL document CHEMBL5724801, “EUbOPEN Chemogenomics Library - Multiplex” (2024)
Several values for one entry are separate records, joined by “and”; a condition that tells them apart may be missing. Equal entries are not always repeated.

system: HEK-293T; assay: Multiplex assay against HEK293T; format: toxicity, cell-based; conditions: human, 12 h, 1 µM, compound concentration 1 uM
Procedure, shortened: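 Tubulin, mitochondrial-mass and membrane-permeability phenotypes are per cents of healthy-nucleus cells. Cells were gated by CellPathfinder machine learning into Hoechst high-intensity objects or normal cells, normal cells into healthy, pyknosed or fragmented nuclei, and pyknosed cells into mitotic or apoptotic. Before that, live cells stained at seeding with Hoechst33342, BioTracker Green Microtubule Cytoskeleton Dye, MitoTracker Red and Annexin V Alexa Fluor 680 were imaged on a CQ1 microscope at 37°C and 5% CO2 after compound addition.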

Q: For `S=c1[nH]nc(-c2cccs2)n1-c1ccccc1`, which “Population Apoptotic (%)” value is on record?
A: 14.62% and 11.2%

Q: And the “Population Fragmented Nuclei (%)” value?
A: 2.05% and 4.52%

Q: What about the “Population Hoechst High Intensity Objects (%)” value of the same compound?
A: 1.01% and 0%

Q: And the “Population Membrane Permeable-Phenotype (%)” value?
A: 0% and 4.35%

Q: What about the “Population Mitochondria Different-Phenotype (%)” value of the same compound?
A: 35.03% and 21.74%

Q: What about the “Population Mitotic Cells (%)” value of the same compound?
A: 85.38% and 88.8%

Q: And the “Population Normal (%)” value?
A: 98.99% and 100%

Q: And the “Population Pyknosed Nuclei (%)” value?
A: 44.37% and 80.65%

Q: And the “Total Cell Count” value?
A: 296 and 155

Q: For `C[C@@H]1C[C@H]2[C@@H]3CCC4=CC(=O)C=C[C@]4(C)[C@@]3(F)[C@@H](O)C[C@]2(C)[C@@]1(O)C(=O)CO` [DEXAMETHASONE], which “Population Apoptotic (%)” value is on record?
A: 37% and 53%

Q: What about the “Population Fragmented Nuclei (%)” value of the same compound?
A: 8% and 7%

Q: And the “Population Healthy Nuclei (%)” value?
A: 78% and 80%

Q: And the “Population Hoechst High Intensity Objects (%)” value?
A: 2% and 8%

Q: What about the “Population Membrane Permeable-Phenotype (%)” value of the same compound?
A: 1% and 0%

Q: What about the “Population Mitochondria Different-Phenotype (%)” value of the same compound?
A: 45% and 62%

Q: And the “Population Mitotic Cells (%)” value?
A: 62% and 46%

Q: And the “Population Normal (%)” value?
A: 97% and 91%

Q: What about the “Population Pyknosed Nuclei (%)” value of the same compound?
A: 12%

Q: And the “Population Tubulin-Different-Phenotype (%)” value?
A: 24% and 26%

Q: What about the “Total Cell Count” value of the same compound?
A: 420 and 372

same assay, conditions: human, 12 h, 10 µM, compound concentration 10 uM

Q: Which results are given for `S=c1[nH]nc(-c2cccs2)n1-c1ccccc1`?
A: Population Apoptotic (%): 8.82% and 18.42%; Population Fragmented Nuclei (%): 0.89% and 2.82%; Population Hoechst High Intensity Objects (%): 0%; Population Membrane Permeable-Phenotype (%): 0%; Population Mitotic Cells (%): 91.18% and 81.58%; Population Normal (%): 100%; Population Pyknosed Nuclei (%): 40.24% and 80.28%; Population Tubulin-Different-Phenotype (%): 9.05% and 25%; Total Cell Count: 338 and 142

Q: Which “Population Apoptotic (%)” value does the source give for `C[C@@H]1C[C@H]2[C@@H]3CCC4=CC(=O)C=C[C@]4(C)[C@@]3(F)[C@@H](O)C[C@]2(C)[C@@]1(O)C(=O)CO` [DEXAMETHASONE] here?
A: 37% and 44%

Q: And the “Population Fragmented Nuclei (%)” value?
A: 7% and 5%

Q: What about the “Population Healthy Nuclei (%)” value of the same compound?
A: 79% and 81%

Q: And the “Population Hoechst High Intensity Objects (%)” value?
A: 6% and 14%

Q: And the “Population Membrane Permeable-Phenotype (%)” value?
A: 0%

Q: And the “Population Mitochondria Different-Phenotype (%)” value?
A: 44% and 69%

Q: What about the “Population Mitotic Cells (%)” value of the same compound?
A: 62% and 55%

Q: What about the “Population Normal (%)” value of the same compound?
A: 93% and 85%

Q: And the “Population Pyknosed Nuclei (%)” value?
A: 13%

Q: And the “Population Tubulin-Different-Phenotype (%)” value?
A: 33% and 39%

Q: And the “Total Cell Count” value?
A: 374 and 436

same assay, conditions: human, 24 h, 1 µM, compound concentration 1 uM

Q: How did the “Population Apoptotic (%)” value turn out when `S=c1[nH]nc(-c2cccs2)n1-c1ccccc1` was run?
A: 11.36% and 17.16%

Q: And the “Population Fragmented Nuclei (%)” value?
A: 1.73% and 2.2%

Q: And the “Population Hoechst High Intensity Objects (%)” value?
A: 0.76% and 0%

Q: And the “Population Membrane Permeable-Phenotype (%)” value?
A: 0.26% and 2.27%

Q: And the “Population Mitochondria Different-Phenotype (%)” value?
A: 13.46% and 15.91%

Q: And the “Population Mitotic Cells (%)” value?
A: 88.64% and 82.84%

Q: What about the “Population Normal (%)” value of the same compound?
A: 99.24% and 100%

Q: And the “Population Pyknosed Nuclei (%)” value?
A: 25.38% and 73.63%

Q: And the “Population Tubulin-Different-Phenotype (%)” value?
A: 8.97% and 6.82%

Q: What about the “Total Cell Count” value of the same compound?
A: 524 and 182

Q: `C[C@@H]1C[C@H]2[C@@H]3CCC4=CC(=O)C=C[C@]4(C)[C@@]3(F)[C@@H](O)C[C@]2(C)[C@@]1(O)C(=O)CO` [DEXAMETHASONE] was tested. Which “Population Apoptotic (%)” value did it give?
A: 31% and 42%

Q: And the “Population Fragmented Nuclei (%)” value?
A: 9% and 12%

Q: What about the “Population Healthy Nuclei (%)” value of the same compound?
A: 78% and 79%

Q: And the “Population Hoechst High Intensity Objects (%)” value?
A: 4% and 7%

Q: And the “Population Membrane Permeable-Phenotype (%)” value?
A: 0%

Q: And the “Population Mitochondria Different-Phenotype (%)” value?
A: 30% and 45%

Q: What about the “Population Mitotic Cells (%)” value of the same compound?
A: 68% and 57%

Q: What about the “Population Normal (%)” value of the same compound?
A: 95% and 92%

Q: And the “Population Pyknosed Nuclei (%)” value?
A: 12% and 8%

Q: What about the “Population Tubulin-Different-Phenotype (%)” value of the same compound?
A: 17%

Q: And the “Total Cell Count” value?
A: 569 and 499

same assay, conditions: human, 24 h, 10 µM, compound concentration 10 uM

Q: With `S=c1[nH]nc(-c2cccs2)n1-c1ccccc1` as the compound, how does the “Population Apoptotic (%)” value read?
A: 17.95% and 22%

Q: And the “Population Fragmented Nuclei (%)” value?
A: 1.78% and 2.9%

Q: And the “Population Hoechst High Intensity Objects (%)” value?
A: 0%

Q: And the “Population Membrane Permeable-Phenotype (%)” value?
A: 0.53% and 0%

Q: What about the “Population Mitochondria Different-Phenotype (%)” value of the same compound?
A: 11.35% and 2.94%

Q: What about the “Population Mitotic Cells (%)” value of the same compound?
A: 82.05% and 78%

Q: What about the “Population Normal (%)” value of the same compound?
A: 100%

Q: What about the “Population Tubulin-Different-Phenotype (%)” value of the same compound?
A: 9.76% and 8.82%

Q: With `C[C@@H]1C[C@H]2[C@@H]3CCC4=CC(=O)C=C[C@]4(C)[C@@]3(F)[C@@H](O)C[C@]2(C)[C@@]1(O)C(=O)CO` [DEXAMETHASONE] as the compound, how does the “Population Apoptotic (%)” value read?
A: 36% and 44%

Q: What about the “Population Fragmented Nuclei (%)” value of the same compound?
A: 8% and 9%

Q: And the “Population Healthy Nuclei (%)” value?
A: 74% and 79%

Q: And the “Population Hoechst High Intensity Objects (%)” value?
A: 6% and 15%

Q: What about the “Population Membrane Permeable-Phenotype (%)” value of the same compound?
A: 0%

Q: And the “Population Mitochondria Different-Phenotype (%)” value?
A: 30% and 43%

Q: And the “Population Mitotic Cells (%)” value?
A: 63% and 56%

Q: What about the “Population Normal (%)” value of the same compound?
A: 93% and 84%

Q: What about the “Population Pyknosed Nuclei (%)” value of the same compound?
A: 16% and 11%

Q: What about the “Population Tubulin-Different-Phenotype (%)” value of the same compound?
A: 29% and 22%

Q: What about the “Total Cell Count” value of the same compound?
A: 453 and 513

same assay, conditions: human, 48 h, 1 µM, compound concentration 1 uM

Q: With `S=c1[nH]nc(-c2cccs2)n1-c1ccccc1` as the compound, how does the “Population Fragmented Nuclei (%)” value read?
A: 2.52% and 0.96%

Q: And the “Population Healthy Nuclei (%)” value?
A: 87.46% and 66.83%

Q: And the “Population Hoechst High Intensity Objects (%)” value?
A: 0.07% and 0%

Q: And the “Population Membrane Permeable-Phenotype (%)” value?
A: 4.24% and 5.04%

Q: And the “Population Mitochondria Different-Phenotype (%)” value?
A: 13.4% and 16.55%

Q: And the “Population Mitotic Cells (%)” value?
A: 94.07% and 77.61%

Q: What about the “Population Normal (%)” value of the same compound?
A: 99.93% and 100%

Q: With `C[C@@H]1C[C@H]2[C@@H]3CCC4=CC(=O)C=C[C@]4(C)[C@@]3(F)[C@@H](O)C[C@]2(C)[C@@]1(O)C(=O)CO` [DEXAMETHASONE] as the compound, how does the “Population Apoptotic (%)” value read?
A: 30% and 27%

Q: And the “Population Fragmented Nuclei (%)” value?
A: 15%

Q: What about the “Population Healthy Nuclei (%)” value of the same compound?
A: 77% and 78%

Q: And the “Population Hoechst High Intensity Objects (%)” value?
A: 1% and 3%

Q: And the “Population Membrane Permeable-Phenotype (%)” value?
A: 1% and 0%

Q: What about the “Population Mitochondria Different-Phenotype (%)” value of the same compound?
A: 18% and 27%

Q: What about the “Population Mitotic Cells (%)” value of the same compound?
A: 69% and 72%

Q: And the “Population Normal (%)” value?
A: 98% and 96%

Q: What about the “Population Pyknosed Nuclei (%)” value of the same compound?
A: 7% and 6%

Q: What about the “Population Tubulin-Different-Phenotype (%)” value of the same compound?
A: 12% and 15%

Q: And the “Total Cell Count” value?
A: 915 and 685

same assay, conditions: human, 48 h, 10 µM, compound concentration 10 uM

Q: Which results are given for `S=c1[nH]nc(-c2cccs2)n1-c1ccccc1`?
A: Population Apoptotic (%): 10.32% and 16.67%; Population Fragmented Nuclei (%): 2.79% and 3.68%; Population Healthy Nuclei (%): 86.89% and 63.19%; Population Hoechst High Intensity Objects (%): 0%; Population Membrane Permeable-Phenotype (%): 5.38% and 1.94%; Population Mitochondria Different-Phenotype (%): 11.04% and 20.39%; Population Mitotic Cells (%): 89.68% and 83.33%; Population Normal (%): 100%

Q: For `C[C@@H]1C[C@H]2[C@@H]3CCC4=CC(=O)C=C[C@]4(C)[C@@]3(F)[C@@H](O)C[C@]2(C)[C@@]1(O)C(=O)CO` [DEXAMETHASONE], which “Population Apoptotic (%)” value is on record?
A: 25% and 50%

Q: What about the “Population Fragmented Nuclei (%)” value of the same compound?
A: 15% and 16%

Q: What about the “Population Healthy Nuclei (%)” value of the same compound?
A: 76%

Q: What about the “Population Hoechst High Intensity Objects (%)” value of the same compound?
A: 3% and 6%

Q: What about the “Population Membrane Permeable-Phenotype (%)” value of the same compound?
A: 0%

Q: What about the “Population Mitochondria Different-Phenotype (%)” value of the same compound?
A: 18% and 28%

Q: And the “Population Mitotic Cells (%)” value?
A: 75% and 49%

Q: What about the “Population Normal (%)” value of the same compound?
A: 96% and 93%

Q: What about the “Population Pyknosed Nuclei (%)” value of the same compound?
A: 7%

Q: And the “Population Tubulin-Different-Phenotype (%)” value?
A: 14% and 19%

Q: And the “Total Cell Count” value?
A: 760 and 756
